Compound activity deposited in PubChem by several laboratories.
MT stabilizer: microtubule stabilizers in HeLa cells; HeLa tubulin immunostaining HCS, 24 h; share of cells brighter than vehicle mean+2SD; % tubulin-high responders, % at 10 µM; 200,000 tested, 0.83% active; AID 2205;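 active means plate Z-score above 3 for both tubulin-high and condensed-nucleus cell shares, with cell loss under 80%, at 10 µM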;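 further: anti alpha tubulin signal scored within the nucleus-defined area of each cell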
bCat nuc transl: modulators of beta-catenin nuclear translocation. AID 1665. 190,000 tested, 0.3% active. HeLa beta-catenin nuclear translocation, immunofluorescence imaging. nuclear translocation activity, % at 5 µM;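 active means nuclear translocation activity above 50% at 5 µM, with a well cell count of 50 or more; inconclusive means wells under 50 cells across six images, flagged as toxic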;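 further: per-cell ratio of nuclear to cytoplasmic median beta-catenin stain intensity; plate controls were DMSO negative control for no effect and GSK-3 inhibitor IX positive control for full effect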
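Read-out: Nuclear/cytoplasmic beta-catenin signal ratio, % activation | Assay system: Human HeLa cell line | Times: 24 h compound exposure at 37°C, 5% CO2 | Signal: Fluorescence imaging of beta-catenin antibody stain plus DAPI | Dosing: 5 µM primary, 0.02–20 µM confirmation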
Cl transport mod: KCC2 (human) Cl- transport modulation; Q9H2X9; KCC2 cells, thallium flux FluoZin-2 fluorescence; B-score of Tl+ flux slope (higher = more flux/activation; lower = inhibition) at 10 µM; 190,000 tested, 2.2% active;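 active means thallium flux slope and its plate-corrected score both differing from the plate sample mean at a set confidence after two filtering rounds, in either direction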;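 further: slope of fluorescence scaled to starting intensity during 10 to 20 s after thallium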
WT yeast gro inh: growth inhibition of WT yeast, mitochondrial fusion screen | mitochondrial fusion phenotypic screen, WT strain | inhibition, % at 10 µM | 190,000 tested, 2.1% active | AID 1362; in the data active means inhibition above about 58%; tested in S. cerevisiae
Pf gametocyte: kills late stage P. falciparum gametocytes; 150,000 tested, 0.065% active; inhibition, % at 10.9 µM; P. falciparum stage V gametocytes, ATP luminescence, 24 h;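 active means inhibition above the mean plus 3 SD of compounds within the control limits, set per campaign, cut at about 38% in these data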;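 further: 0% = DMSO wells and 100% = medium only without gametocytes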
KCC2 secondary: KCC2 (human) modulation, secondary assay; shares compounds with Cl transport mod; HEK293-KCC2, thallium flux, FluoZin2 fluorescence; active compounds read high; normalised thallium flux (F/F0 slope) at 10 µM; 3,700 tested, 15% active;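 active means thallium flux slope above the same plate's solvent-only control mean plus 3 SD; inconclusive means the two replicate wells disagree; inactive means no significant difference from solvent-only control wells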
KCC2 bumet counter: bumetanide-insensitive thallium flux in KCC2 cells with ouabain, counter-screen; 3,700 tested, 49% active; HEK293-KCC2 + bumetanide/ouabain, thallium flux FluoZin2; active compounds read high; normalized thallium flux at 10 µM; shares compounds with Cl transport mod;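 active means thallium entry rate above the same plate's blocked-transporter control wells by more than 3 SD; inconclusive means the two repeat wells disagree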;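 further: raw slope of fluorescence over initial fluorescence between 10 and 20 s after thallium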
KCC2 secondary2: confirmation of human KCC2 transport modulators | shares compounds with Cl transport mod | HEK293-KCC2, thallium flux FluoZin2 fluorescence; actives lie on both sides; F/F0 rise rate, 10–20 s post-thallium | 3,700 tested, 23% active | normalized thallium flux at 10 µM;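 active means thallium flux slope more than 3 SD above or below the plate's solvent-only control mean, mostly below; inconclusive means the two repeat wells disagreed; inactive means no significant shift from solvent-only controls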;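 further: raw slope with 0.1% DMSO as baseline and bumetanide as block control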
HEK counter1: acts in parental HEK cells, KCC2 counter-screen; shares compounds with Cl transport mod; HEK293 parental cells, thallium flux FluoZin2, ouabain; baseline-ratio fluorescence slope, 10–20 s after thallium; thallium flux rate (normalised fluorescence) at 10 µM; 3,700 tested, 46% active;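 active means thallium flux rate significantly above the same plate's solvent-only control wells, beyond their mean plus 3 SD; inconclusive means the two replicate wells gave conflicting results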
KCC2 retest ouab: confirmation of human KCC2 modulators with ouabain. 3,700 tested, 48% active. HEK293-KCC2, thallium flux FluoZin2 fluorescence; bidirectional: low = inhibitor, high = activator. raw Tl+ flux slope (below DMSO = inhibition, above = activation) at 10 µM. shares compounds with Cl transport mod;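 active means thallium flux slope beyond 3 SD from same-plate DMSO control mean in most replicates, usually higher, sometimes lower; inconclusive means repeat tests gave conflicting results; inactive means no significant difference from controls in most replicates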;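 further: slope of initial-normalized fluorescence between seconds 10 and 20 after thallium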
HEK counter2: acts in parental HEK cells, second KCC2 counter-screen; shares compounds with Cl transport mod; 3,700 tested, 33% active; thallium flux slope at 10 µM; HEK293 parental, thallium flux FluoZin-2 fluorescence slope;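 active means thallium flux slope above the same plate's solvent-control mean plus 3 SD in both duplicate wells; inconclusive means duplicate wells that disagreed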;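 further: run without ouabain in cells lacking the KCC2 cotransporter; slope of fluorescence scaled to its starting value between 10 and 20 s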
An asterisk follows results filed as active; ? = inconclusive; nt = not tested or not shown. Sampled rows, rich in hits. Any-hit rate of the full collection: about 4%.

SMILES	MT stabilizer	bCat nuc transl	Cl transport mod	WT yeast gro inh	Pf gametocyte	KCC2 secondary	KCC2 bumet counter	KCC2 secondary2	HEK counter1	KCC2 retest ouab	HEK counter2
O=C(N1CCOCC1)n1nnc2ccccc21	2	-3	7.5*	-10	-26	0.0066	?	0.027	0.0078	0.019	0.01
CCCCC(=O)OCC(=O)Nc1ccc(SC(F)F)cc1	2	-1	-0.86	8	nt	nt	nt	nt	nt	nt	nt
COC(c1ccc(Cl)cc1)(c1ccc(Cl)cc1)C(Oc1nc(C)cc(C)n1)C(=O)O (stereo not given)	nt	nt	nt	nt	-1	nt	nt	nt	nt	nt	nt
CCOC(=O)C1C(=O)C=C(c2ccc(C)cc2)CC1c1cccc([N+](=O)[O-])c1 (stereo not given)	11	0	0.15	25	nt	nt	nt	nt	nt	nt	nt
O=C(COC(=O)c1ccc(O)cc1)Nc1ccc(Cl)cc1	4	8	-0.11	18	-2	nt	nt	nt	nt	nt	nt
Cc1ccc(C(=O)c2coc3cc([N+](=O)[O-])c(O)c([N+](=O)[O-])c23)cc1	2	0	-2.1	-27	-16	nt	nt	nt	nt	nt	nt
O=C(Nc1ccccc1F)c1ccc(CSc2ccccc2)o1	5	1	-5.1*	40	0	0.0087	0.0058	0.025*	0.006	0.013*	0.0091
CC1(C(=O)OCC(=O)c2c[nH]c3ccccc23)CC1(Cl)Cl (stereo not given)	2	-2	-2.5*	67*	nt	0.0053	0.0053	0.028	0.0078	0.016*	0.011
O=C(O)c1ccc(CSc2nnc(COc3ccc(Cl)cc3Cl)o2)cc1	3	nt	-3.1*	-15	nt	0.0061	?	0.027	0.0067	0.017	0.0095
COc1ccc(S(=O)(=O)N2CCC(C(=O)N3CCc4ccccc4C3)CC2)cc1C	1	-5	-3.5*	28	-1	0.007	0.0049	0.024*	0.0076	0.015*	0.01
Cc1ccc(C(=O)N(CN2CCCC2=O)c2ccccc2)cc1C	3	-2	nt	-12	16	0.0086	0.0064	0.028	0.0073	0.02	0.0098
CCCCC(=O)NC(=S)Nc1cccc(NC(=O)c2ccccc2)c1	3	-2	-1.3	7	-9	nt	nt	nt	nt	nt	nt
COc1ccc(C2N(c3ccc(Cl)cc3)N=C(C(C)=O)N(C)N2C(C)=O)cc1 (stereo not given)	5	0	-1.4	67*	6	nt	nt	nt	nt	nt	nt
O=c1c2cc3c(cc2[nH]c(=S)n1Cc1ccco1)OCO3	1	3	6.5*	11	nt	?	0.027*	0.028	0.012*	?	0.01*
Cc1ccc2c(Cl)cc(Cl)c(OCC(=O)Nc3cccc(S(=O)(=O)N(C)C)c3)c2n1	4	5	7.9*	10	nt	0.01	0.019*	0.034	0.014*	0.03*	?
O=c1cc(/N=C/c2coc3cc(Br)ccc3c2=O)[nH]c(=S)[nH]1	nt	0	9.5*	nt	-13	0.014*	0.045*	0.034	0.0089*	0.026	0.011
CCCCCn1nnc2c(=O)oc3ccccc3c21	3	0	nt	2	7	0.014	0.0045	0.023*	0.0053*	0.01*	?
CCOC(=O)c1[nH]c2c(c1C)C(=O)CC(c1ccc(OCC)c(OC)c1)C2 (stereo not given)	2	-1	nt	3	4	nt	nt	nt	nt	nt	nt
CC1CC(C)CN(C(=O)CSc2nc(Cc3cccs3)nc3ccccc23)C1 (stereo not given)	2	-2	0.5	6	nt	nt	nt	nt	nt	nt	nt
N/C(=N\OC(=O)Cc1cccs1)c1ccc([N+](=O)[O-])cc1	3	-2	-0.051	4	4	nt	nt	nt	nt	nt	nt
O=C1/C(=C\c2ccco2)NC(=S)N1c1ccccc1	3	2	15*	2	-7	0.015*	0.033*	0.034	0.018*	?	0.013*
Cc1ccc2c(Cl)cc(Cl)c(OCC(=O)Nc3ccc(C)c(S(=O)(=O)N(C)C)c3)c2n1	8	5	4.6*	6	nt	0.0099	0.017*	0.034	0.016*	0.024*	0.012
COc1ccc(C(C)NC(=O)Cc2cccs2)cc1 (stereo not given)	nt	nt	nt	nt	-18	nt	nt	nt	nt	nt	nt
Cc1nn(C(C)C(=O)NCCCc2ccccc2)c(=O)c2cc3occc3n12 (stereo not given)	1	0	-2.4	-5	nt	nt	nt	nt	nt	nt	nt
Cn1c(SCc2c(Cl)cccc2Cl)nnc1-c1cccs1	2	-2	-4.6*	13	15	0.0076	0.0039	0.027	?	?	0.0093
SMILES	MT stabilizer	bCat nuc transl	Cl transport mod	WT yeast gro inh	Pf gametocyte	KCC2 secondary	KCC2 bumet counter	KCC2 secondary2	HEK counter1	KCC2 retest ouab	HEK counter2
O=C(CSc1nc2ccccc2c(=O)n1Cc1ccc(F)cc1)NCc1cccs1	2	nt	27*	-37	0	0.0066	0.031*	0.05*	0.035*	0.038*	0.036*
O=C1/C(=C/c2cccs2)NC(=S)N1C1CC1	4	5	43*	4	11	0.016*	0.089*	0.049*	0.06*	0.07*	0.033*
COc1ccc(C(NC(=O)C(C)C)c2c(O)ccc3ccccc23)cc1OC (stereo not given)	3	-1	0.99	3	8	nt	nt	nt	nt	nt	nt
Cc1ccc(OCCSc2ncnc3sc(C)c(C)c23)cc1C	1	0	nt	2	26	0.014*	0.042*	0.033	?	?	0.013*
Cn1c(SCC(=O)N2CCCC2)nnc1-c1cnccn1	3	0	0.89	-7	nt	nt	nt	nt	nt	nt	nt
CCOC(=O)CSc1ccc(C(=O)Nc2ccc(OC)cc2)cn1	6	-5	0.34	23	nt	nt	nt	nt	nt	nt	nt
O=C(NCC1COc2ccccc2O1)c1ccc(NC(=O)c2ccco2)cc1 (stereo not given)	5	nt	0.11	-17	-2	nt	nt	nt	nt	nt	nt
O=C(NCc1ccccc1)c1cccc(NS(=O)(=O)c2cccc3cccnc23)c1	2	1	-0.84	-10	-5	nt	nt	nt	nt	nt	nt
O=C(CCS(=O)(=O)c1ccc(Br)s1)NC1CCCC1	2	nt	nt	-7	nt	0.0064	0.0049	0.03	0.008	0.019	0.011
Cc1ccc(-n2cccc2/C=C2/C(=N)N3C(=NC2=O)SN=C3S(C)(=O)=O)cc1	2	-1	-3.7	-11	-1	nt	nt	nt	nt	nt	nt
